We go through four compounds from ChEMBL document CHEMBL3045565, “Microwave synthesis, characterization and bio-efficacy evaluation of novel chalcone based 6-carbethoxy-2-cyclohexen-1-one and 2H-indazol-3-ol derivatives” (Eur J Med Chem, 2013).

In brackets after ≈: the same amount, converted by molar mass.

Common to all, as to assay type: functional
Experiment [1] deals with Radical scavenging activity. Nature of the experiment: Antioxidant activity assessed as DPPH free radical scavenging activity at 40 ug/mL after 20 min by UV-Vis spectrophotometric analysis. Summed up: (§1)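 DPPH radical scavenging: samples were held at room temperature for 20 min in the dark, and absorbance was read at 517 nm. The control contained DMSO without compound, and methanol was used for baseline correction. Scavenging percentage was calculated from the absorbances.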

For another experiment, the system named is Bacillus pumilus. Nature of the experiment: Antibacterial activity against Bacillus pumilus MTCC 2466 assessed as growth inhibition at 100 ug/disk after 24 hr by disk diffusion method. The following applies: MTCC 2466, 24 h, read-out: DIZ. Summed up:
(§2)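 Disk diffusion on nutrient agar. Strains kept on NA slants at 37 °C and subcultured in nutrient broth before testing. A log-phase culture was spread on solidified medium, and sterile disks were loaded with compound from DMSO stock. DMSO served as control, with commercial antibiotics for reference. Plates ran 24 h at 37 °C, and inhibition zones (mm) were read in quadruplicate.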
A general note: A growth-free zone around the sample is the usual read-out of agar diffusion tests.

Another experiment concerns Athelia rolfsii. Put plainly: Antifungal activity against Athelia rolfsii ITCC 6181 by food poisoning method. The conditions noted are these: Agroathelia rolfsii. Summed up:
(§3)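 Poisoned food technique on PDA at several concentrations. A 5 mm mycelial plug from the growing edge of a 2-week-old colony was placed inoculum-side down at the plate centre. Plates incubated at 27 °C until control growth was nearly complete. Colony diameter measured, percent inhibition calculated against control, LC50 derived. Four replicates per treatment.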

For experiment [2], the system named is Radical scavenging activity. Nature of the experiment: Antioxidant activity assessed as DPPH free radical scavenging activity after 20 min by UV-Vis spectrophotometric analysis. Set-up: concentration or dose not given beside the values. Summed up: as §1
(The DPPH test is a chemical assay of radical scavenging.)

The test system of the next experiment is Klebsiella pneumoniae. Put plainly: Antibacterial activity against Klebsiella pneumoniae MTCC 7028 assessed as growth inhibition at 100 ug/disk after 24 hr by disk diffusion method. The following applies: MTCC 7028, 24 h, read-out: DIZ. Summed up: as §2
Experiment [3] has as its system Radical scavenging activity. Nature of the experiment: Antioxidant activity assessed as DPPH free radical scavenging activity at 100 ug/mL after 20 min by UV-Vis spectrophotometric analysis. Summed up: as §1
A further experiment relates to Pseudomonas aeruginosa. Nature of the experiment: Antibacterial activity against Pseudomonas aeruginosa MTCC 2581 assessed as growth inhibition at 100 ug/disk after 24 hr by disk diffusion method. The following applies: MTCC 2581, 24 h, read-out: DIZ. Summed up:
as §2

The test system of a further experiment is Xanthomonas oryzae. Put plainly: Antibacterial activity against Xanthomonas oryzae ITCC B-47 assessed as as growth inhibition at 100 ug/disk after 24 hr by disk diffusion method. The conditions noted are these: ITCC B-47, 24 h, read-out: DIZ.
Experiment [4] concerns Radical scavenging activity. Put plainly: Antioxidant activity assessed as DPPH free radical scavenging activity at 400 ug/mL after 20 min by UV-Vis spectrophotometric analysis. Summed up: as §1
The test system of the next experiment is Staphylococcus aureus. Put plainly: Antibacterial activity against Staphylococcus aureus MTCC 3160 assessed as growth inhibition at 100 ug/disk after 24 hr by disk diffusion method. The following applies: MTCC 3160, 24 h, read-out: DIZ. Summed up: as §2
Experiment [5] deals with Radical scavenging activity. Nature of the experiment: Antioxidant activity assessed as DPPH free radical scavenging activity at 200 ug/mL after 20 min by UV-Vis spectrophotometric analysis. Summed up: as §1
A further experiment deals with Dickeya chrysanthemi. Put plainly: Antibacterial activity against Erwinia chrysanthemi ITCC B-40 assessed as as growth inhibition at 100 ug/disk after 24 hr by disk diffusion method. The following applies: ITCC B-40, 24 h, read-out: DIZ. Summed up: as §2
Experiment [6] concerns Radical scavenging activity. Nature of the experiment: Antioxidant activity assessed as DPPH free radical scavenging activity at 300 ug/mL after 20 min by UV-Vis spectrophotometric analysis. Summed up:
as §1

For the next experiment, the system named is Rhizoctonia solani. Put plainly: Antifungal activity against Rhizoctonia solani ITCC 5563 by food poisoning method. Summed up: as §3
For experiment [7], the system named is Radical scavenging activity. Put plainly: Antioxidant activity assessed as DPPH free radical scavenging activity at 60 ug/mL after 20 min by UV-Vis spectrophotometric analysis. Summed up:
as §1

The subject of the next experiment is Bacillus thuringiensis. Nature of the experiment: Antibacterial activity against Bacillus thuringiensis MTCC 6941 assessed as growth inhibition at 100 ug/disk after 24 hr by disk diffusion method. The following applies: MTCC 6941, 24 h, read-out: DIZ. Summed up: as §2
In experiment [8] the test system is Radical scavenging activity. Put plainly: Antioxidant activity assessed as DPPH free radical scavenging activity at 500 ug/mL after 20 min by UV-Vis spectrophotometric analysis. Summed up:
as §1

In experiment [9] the test system is Radical scavenging activity. Put plainly: Antioxidant activity assessed as DPPH free radical scavenging activity at 80 ug/mL after 20 min by UV-Vis spectrophotometric analysis. Summed up: as §1
Experiment [10] relates to Radical scavenging activity. Put plainly: Antioxidant activity assessed as DPPH free radical scavenging activity at 20 ug/mL after 20 min by UV-Vis spectrophotometric analysis. Summed up: as §1
The subject of experiment [11] is Radical scavenging activity. Put plainly: Antioxidant activity assessed as DPPH free radical scavenging activity at 10 ug/mL after 20 min by UV-Vis spectrophotometric analysis. Summed up:
as §1

As usually defined, the LC50 is the concentration that kills 50% of the test population. The IC50 is the concentration at which inhibition is half-maximal. As to `COc1ccc(C2CC(c3ccc(Cl)cc3)=Cc3n[nH]c(O)c32)cc1` (centres undefined), the Activity came out at 43.2% in experiment [1]; 43.2% in [2]; 89.9% in [3]; 89.8% in experiment [4]; 91.2% in [5]; 89.7% in experiment [6]. Besides, the Activity in experiment [7] stood at 68.7%; in experiment [8], 90%; in [9] it was 86.4%; in [10] it was 21.7%; in [11] it was 13.9%. Also, the zone of inhibition at 100 µg/disc with Bacillus pumilus, with Klebsiella pneumoniae, in the experiment on Pseudomonas aeruginosa, in the experiment with Xanthomonas oryzae, with Staphylococcus aureus and with Dickeya chrysanthemi was 0 mm each time. Also, the zone of inhibition at 100 µg/disc with Bacillus thuringiensis was 0 mm. For the same compound, the LC50 is 941 µg/mL (≈ 2670 µM) in the experiment with Athelia rolfsii and 587 µg/mL (≈ 1660 µM) with Rhizoctonia solani. Moreover, the IC50 in [2] was found to be 42.34 µg/mL (≈ 120 µM).

In the case of `COc1ccc(C2CC(c3ccccc3)=Cc3n[nH]c(O)c32)cc1OC` (centres undefined), the Activity in [1] worked out at 69.9%; in experiment [2], 69.9%; in experiment [3], 91.8%; in [4], 90.5%; in [5], 91.9%; in [6], 91.9%. Besides, the Activity in experiment [7] turned out to be 87.6%; in experiment [8] it was 90.8%; in experiment [9], 90.9%; in experiment [10], 30.2%; in experiment [11], 18.1%. In addition, the zone of inhibition at 100 µg/disc in the experiment with Bacillus pumilus stood at 0 mm; in the experiment on Klebsiella pneumoniae, 0 mm; with Pseudomonas aeruginosa, 5 mm; in the experiment with Xanthomonas oryzae, 0 mm; in the experiment with Staphylococcus aureus it was 0 mm; with Dickeya chrysanthemi it was 0 mm. In addition, in the experiment with Bacillus thuringiensis, the zone of inhibition at 100 µg/disc was found to be 0 mm. Further, the LC50 in the experiment on Athelia rolfsii turned out to be 817 µg/mL (≈ 2340 µM); with Rhizoctonia solani it was 696 µg/mL (≈ 2000 µM). In experiment [2], the IC50 was 21.98 µg/mL (≈ 63.1 µM).

`Cc1ccc(C2=Cc3n[nH]c(O)c3C(c3ccc(C)cc3)C2)cc1` (centres undefined): the Activity in [1] was 18.2%; in [2] it was 18.1%; in experiment [3], 40.3%; in experiment [4], 84.8%; in [5] it was 68.1%; in [6], 80.5%. The Activity in experiment [7] was determined as 31.5%; in experiment [8], 85.2%; in experiment [9] it was 34.9%; in experiment [10], 4.4%; in experiment [11], 3.4%. The zone of inhibition at 100 µg/disc in the experiment with Bacillus pumilus amounted to 0 mm; with Klebsiella pneumoniae it was 0 mm; with Pseudomonas aeruginosa it was 10 mm; in the experiment with Xanthomonas oryzae, 0 mm; with Staphylococcus aureus it was 5 mm; in the experiment with Dickeya chrysanthemi it was 0 mm. In addition, the zone of inhibition at 100 µg/disc in the experiment on Bacillus thuringiensis is 0 mm. Moreover, the LC50 stood at 876 µg/mL (≈ 2770 µM) in the experiment with Athelia rolfsii and 814 µg/mL (≈ 2570 µM) with Rhizoctonia solani. Moreover, in [2], the concentration for half-maximal inhibition (IC50) is 123.54 µg/mL (≈ 390 µM).

In the case of `Oc1[nH]nc2c1C(c1ccccc1)CC(c1ccccc1)=C2` (centres undefined), the Activity came out at 40.3% in experiment [1]; 40.3% in [2]; 73.3% in experiment [3]; 89.1% in experiment [4]; 90.6% in [5]; 89% in experiment [6]. Besides, the Activity was found to be 62.5% in experiment [7]; 89.2% in experiment [8]; 67.3% in experiment [9]; 10.9% in experiment [10]; 9.1% in experiment [11]. Besides, the zone of inhibition at 100 µg/disc turned out to be 0 mm in the experiment with Bacillus pumilus; 10 mm with Klebsiella pneumoniae; 0 mm with Pseudomonas aeruginosa; 0 mm in the experiment with Xanthomonas oryzae; 0 mm with Staphylococcus aureus; 0 mm in the experiment on Dickeya chrysanthemi. The zone of inhibition at 100 µg/disc with Bacillus thuringiensis stood at 0 mm. Besides, the LC50 in the experiment on Athelia rolfsii amounted to 873 µg/mL (≈ 3030 µM); with Rhizoctonia solani, 802 µg/mL (≈ 2780 µM). In experiment [2], the concentration for half-maximal inhibition (IC50) turned out to be 58.28 µg/mL (≈ 202 µM).
